# Activity calls are given as the source filed them. The calls are words filed in the database; no cut-off is given here.
# Assays:
# Plasmodium falciparum [1] = test: Antimalarial activity against Plasmodium falciparum Pf3D70087/N9 infected in immunodeficient HM-IL2Rgamma null mouse after 7 days; assay type: functional
# Procedure, shortened: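 Four-day test in female NOD-scid IL2Rγnull mice engrafted by daily i.p. injections of human erythrocytes. Mice were infected i.v. with 20 × 10^6 Pf3D70087/N9-infected hE, then randomized 3 days later (3/group) and dosed orally once daily for 4 days. Day-7 parasitemia was measured by SYTO-16/TER-119 flow cytometry relative to vehicle. ED90 came from a sigmoid dose-response fit.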
# Plasmodium falciparum [2] = test: Antimalarial activity against Plasmodium falciparum Pf3D70087/N9 infected in immunodeficient HM-beta2 m null mouse after 7 days; assay type: functional
# Plasmodium falciparum [3] = test: Antimalarial activity against Plasmodium falciparum PfV1S0176/N10 infected in immunodeficient HM-IL2Rgamma null mouse after 7 days; assay type: functional
# Plasmodium falciparum [4] = test: Antimalarial activity against Plasmodium falciparum Pf3D70087/N9 infected in immunodeficient HM-IL2Rgamma null mouse assessed as decreased parasitemia at 50 mg/kg, po for 4 days after 28 days; assay type: functional, organism-based; set-up: dose 50 mg/kg
# Procedure, shortened: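 Engrafted NOD-scid IL2Rγnull mice each carried about […] Pf3D70087/N9-infected hE. They were dosed orally at 50 mg/kg once daily for four consecutive days. Peripheral blood was checked for parasites up to at least 28 days after treatment ended.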
SMILES,ED90 (Plasmodium falciparum [1]),ED90 (Plasmodium falciparum [2]),ED90 (Plasmodium falciparum [3]),Activity (Plasmodium falciparum [4])
Cc1[nH]c(CO)c(-c2ccc(Oc3ccc(OC(F)(F)F)cc3)cc2)c(=O)c1Cl,0.6 mg/kg,0.6 mg/kg,<1 mg/kg,
CCN(CC)CCCC(C)Nc1ccnc2cc(Cl)ccc12 (stereo not drawn) [CHLOROQUINE],4.9 mg/kg,4.4 mg/kg,>50 mg/kg,Active
CCc1nc(N)nc(N)c1-c1ccc(Cl)cc1 [PYRIMETHAMINE],0.5 mg/kg,0.9 mg/kg,>50 mg/kg,
C[C@H]1[C@H](OC(=O)CCC(=O)O)O[C@@H]2O[C@@]3(C)CC[C@H]4[C@H](C)CC[C@@H]1[C@@]24OO3 [ARTESUNATE],12.9 mg/kg,12.7 mg/kg,<20 mg/kg,

# — ChEMBL document CHEMBL1649209, “Improved murine model of malaria using Plasmodium falciparum competent strains and non-myelodepleted NOD-scid IL2Rgammanull mice engrafted with human erythrocytes” (2009)
